In ChEMBL document CHEMBL3120050, “Synthesis, receptor affinity and effect on pentylenetetrazole-induced seizure threshold of novel benzodiazepine analogues: 3-Substituted 5-(2-phenoxybenzyl)-4H-1,2,4-triazoles and 2-amino-5-(phenoxybenzyl)-1,3,4-oxadiazoles” (Bioorg Med Chem, 2014):

Tests used:
[1] = Displacement of [3H]flumazenil from GABAA/BZD receptor in Sprague-Dawley rat cortical membrane after 35 mins by competition binding assay
Procedure, shortened: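 Cortex from male Sprague-Dawley rats (300-350 g), homogenized in Tris-HCl, washed, and preincubated 30 min at 37°C; membranes stored at -20°C and used within 1-15 days. 100 µg membrane protein incubated with 8.6×10^-5 nmole [3H]-flumazenil plus increasing test ligand in 50 mM Tris-HCl pH 7.4 (0.5 mL), 30°C, 35 min. Stopped by centrifugation. Excess diazepam defined nonspecific binding. Triplicates; IC50 = 50% inhibition of specific binding.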

Mus musculus [2] = assay: Anticonvulsant activity in NMRI mouse assessed as pentylenetetrazole-induced clonic seizure threshold at 10 mg/kg, ip administered 60 mins before pentylenetetrazole challenge; assay type: functional; settings: route intraperitoneal
Procedure, shortened: (§1)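 Male NMRI mice (24-30 g), at least eight per group, each used once. Compounds dispersed in 0.5% CMC and given i.p. in 10 ml/kg, 60 min before PTZ. PTZ (0.5% in saline) infused i.v. into the tail vein at 0.5 ml/min in unrestrained animals until forelimb clonus then full body clonus. Threshold = minimal PTZ dose (mg/kg) for clonic seizure, expressed as % and compared with CMC group; mean ± SEM.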

Mus musculus [3] = assay: Anticonvulsant activity in NMRI mouse assessed as pentylenetetrazole-induced clonic seizure threshold at 20 mg/kg, ip administered 60 mins before pentylenetetrazole challenge; assay type: functional; settings: route intraperitoneal; procedure, shortened: as §1
Mus musculus [4] = assay: Anticonvulsant activity in NMRI mouse assessed as pentylenetetrazole-induced clonic seizure threshold at 5 mg/kg, ip administered 60 mins before pentylenetetrazole challenge; assay type: functional; settings: route intraperitoneal; procedure, shortened: as §1

| SMILES | IC50 [1] | Kd [1] | Activity (Mus musculus [2]) | Activity (Mus musculus [3]) | Activity (Mus musculus [4]) |
| --- | --- | --- | --- | --- | --- |
| Clc1ccc(Cc2nnc(SCc3ccccc3)[nH]2)c(Oc2ccccc2Cl)c1 | 2.23 nM | 1.36 nM | 122.18% | 128.77% | 112.52% |
| CSc1nnc(Cc2ccc(Cl)cc2Oc2ccccc2F)[nH]1 | 3.78 nM | 2.32 nM | 121.41% | 135.53% | 110.43% |
| CCSc1nnc(Cc2ccc(Cl)cc2Oc2ccccc2F)[nH]1 | 1.32 nM | 0.8 nM | 144.44% | 141.4% | 125.52% |
| CCCSc1nnc(Cc2ccc(Cl)cc2Oc2ccccc2F)[nH]1 | 1.97 nM | 1.21 nM | 127.32% | 133.41% | 119.45% |
| Fc1ccccc1Oc1cc(Cl)ccc1Cc1nnc(SCc2ccccc2)[nH]1 | 0.892 nM | 0.544 nM | 168.6% | 178.53% | 165.66% |
| Nc1nnc(Cc2ccccc2Oc2ccccc2)o1 | 1.9 nM | 1.17 nM | 142.52% | 174.36% | 131.63% |
| Nc1nnc(Cc2ccc(Cl)cc2Oc2ccccc2Cl)o1 | 1.75 nM | 1.1 nM | 132.44% | 170.25% | 125.22% |
| Nc1nnc(Cc2ccc(Cl)cc2Oc2ccccc2F)o1 | 1.89 nM | 1.16 nM | 128.95% | 154.23% | 111.61% |
| CCOc1nnc(Cc2ccccc2Oc2ccccc2)[nH]1 | 3.49 nM | 2.14 nM | 125.79% | 143.52% | 122.56% |
| CCOc1nnc(Cc2ccc(Cl)cc2Oc2ccccc2Cl)[nH]1 | 2.13 nM | 1.3 nM | 122.29% | 134.63% | 120.06% |
| CCOc1nnc(Cc2ccc(Cl)cc2Oc2ccccc2F)[nH]1 | 2.07 nM | 1.26 nM | 115.67% | 138.25% | 110.82% |
| S=c1[nH]nc(Cc2ccccc2Oc2ccccc2)[nH]1 | 3.1 nM | 1.9 nM | 141.88% | 160.47% | 126.2% |
| S=c1[nH]nc(Cc2ccc(Cl)cc2Oc2ccccc2Cl)[nH]1 | 1.78 nM | 1.09 nM | 138.87% | 158.77% | 124.08% |
| Fc1ccccc1Oc1cc(Cl)ccc1Cc1n[nH]c(=S)[nH]1 | 1.36 nM | 0.836 nM |  |  |  |
| CSc1nnc(Cc2ccccc2Oc2ccccc2)[nH]1 | 1.38 nM | 0.84 nM | 132.83% | 147.06% | 120.26% |
| CCSc1nnc(Cc2ccccc2Oc2ccccc2)[nH]1 |  |  | 141.9% | 168.55% | 132.47% |
| CCCSc1nnc(Cc2ccccc2Oc2ccccc2)[nH]1 | 1.24 nM | 0.75 nM | 139.38% | 157.5% | 127.77% |
| c1ccc(CSc2nnc(Cc3ccccc3Oc3ccccc3)[nH]2)cc1 | 2.07 nM | 1.27 nM | 139.21% | 143.4% | 129.27% |
| CSc1nnc(Cc2ccc(Cl)cc2Oc2ccccc2Cl)[nH]1 | 2.52 nM | 1.54 nM | 131.61% | 169.89% | 125.02% |
| CCSc1nnc(Cc2ccc(Cl)cc2Oc2ccccc2Cl)[nH]1 | 1.63 nM | 1 nM | 139.99% | 173.98% | 133.58% |
| CCCSc1nnc(Cc2ccc(Cl)cc2Oc2ccccc2Cl)[nH]1 | 1.35 nM | 0.82 nM | 125.29% | 134.09% | 117.68% |
| CN1C(=O)CN=C(c2ccccc2)c2cc(Cl)ccc21 [DIAZEPAM] | 2.86 nM | 1.75 nM |  |  |  |
